Assay results from different studies.
KIT T670I/V559D: Mast/stem cell growth factor receptor Kit (KIT, Homo sapiens, UniProt P10721, T670I/V559D)
KIT: Mast/stem cell growth factor receptor Kit (KIT, Homo sapiens, UniProt P10721)
KIT A829P: Mast/stem cell growth factor receptor Kit (KIT, Homo sapiens, UniProt P10721, A829P)
KIT V559D/V654A: Mast/stem cell growth factor receptor Kit (KIT, Homo sapiens, UniProt P10721, V559D/V654A)
KIT L576P: Mast/stem cell growth factor receptor Kit (KIT, Homo sapiens, UniProt P10721, L576P)
KIT autoinhibited: Mast/stem cell growth factor receptor Kit, autoinhibited (KIT, Homo sapiens, UniProt P10721)
KIT V559D: Mast/stem cell growth factor receptor Kit (KIT, Homo sapiens, UniProt P10721, V559D)

| SMILES | target | observed | technique | concentration | remaining binding |
| --- | --- | --- | --- | --- | --- |
| CN(CCCC(F)(F)F)c1nccc(-c2cnn3ncccc23)n1 | KIT T670I/V559D | binding | – | 1 µM | 100% |
| COc1cnc(Nc2cccc(S(N)(=O)=O)c2)nc1N1CCN(c2ccccc2)CC1 | KIT | binding | competition with immobilised ligand | 1 µM | 93% |
| COc1ccnn2ncc(-c3ccnc(N(C)C)n3)c12 | KIT A829P | binding | – | 1 µM | 85% |
| O=C(NCC1CCOCC1)c1n[nH]cc1NC(=O)c1c(F)cccc1F | KIT V559D/V654A | binding | competition with immobilised ligand | 1 µM | 90% |
| O=C(NCCCN1CCOCC1)c1ccc(Nc2ncc(Cl)c(-c3ccc(Cl)s3)n2)cc1 | KIT L576P | binding | competition with immobilised ligand | 1 µM | 2.8% |
| Nc1ncc2c(n1)-c1c([nH]c3ccc(C#CC4CC4)cc13)CCCC2 | KIT autoinhibited | binding | competition with immobilised ligand | 1 µM | 86% |
| C=CC(=O)N1CCC(C(=O)NCC(=O)N2CCN(c3nc(-c4cnc(N)nc4C(F)F)nc(N4CCOCC4)n3)CC2)CC1 | KIT A829P | binding | competition with immobilised ligand | 1 µM | 100% |
| O=C(c1ccc(Nc2nccc(-c3cc4ccccc4s3)n2)cc1)N1CCC(N2CCCC2)CC1 | KIT V559D | binding | competition with immobilised ligand | 1 µM | 18% |
| CC(=O)N1CCC(c2ccc(C(=O)NC(=N)N)cc2C(F)(F)F)CC1 | KIT A829P | cell-free assay | competition with immobilised ligand | 1 µM | 100% |
| CNC(=O)[C@@H]1CC[C@@H](n2c(-c3ccc4cnccc4c3)nc3ccc(C(=O)NCc4cccc(C(N)=O)c4)cc32)C1 | KIT T670I/V559D | binding | competition with immobilised ligand | 1 µM | 100% |
| C[C@@]1(Cc2ccc(C#N)cc2)C(=O)N(c2cc(Cl)cc(Cl)c2)c2ncc(C(=O)NC3(c4nc(C5CCC5)no4)CC3)n21 | Mast/stem cell growth factor receptor Kit (KIT, Homo sapiens, UniProt P10721, D816V) | cell-free assay | competition with immobilised ligand | 1 µM | 100% |
| O=C(c1ccc(Nc2ncc(Cl)c(-c3ccc(Cl)s3)n2)cc1)N1CCC(N2CCCC2)CC1 | KIT | binding | competition with immobilised ligand | 1 µM | 0.05% |
| COc1cnc(Nc2cccc(S(N)(=O)=O)c2)nc1N1CCN(c2ccccc2)C(=O)C1 | KIT L576P | binding | competition with immobilised ligand | 1 µM | 100% |
| c1cncc(-c2cccc(Nc3nccc(NC4CCCCC4)n3)c2)c1 | KIT T670I/V559D | binding | competition with immobilised ligand | 10 µM | 29% |
| CCN1CCN(Cc2ccc(C(=O)Nc3ccc(C)c(Oc4ccc5c(c4)CC(=O)N5)c3)cc2C(F)(F)F)CC1 | KIT V559D/V654A | binding | competition with immobilised ligand | 1 µM | 24% |
| CCS(=O)(=O)c1cc2cc(C[C@](O)(CC(C)(C)c3ccc(F)cc3C(N)=O)C(F)(F)F)[nH]c2cn1 | KIT L576P | cell-free assay | competition with immobilised ligand | 1 µM | 83% |

| SMILES | target | observed | technique | concentration | remaining binding |
| --- | --- | --- | --- | --- | --- |
| N[C@H]1CCN(c2nccc(-c3cnn4ncccc34)n2)C1 | Mast/stem cell growth factor receptor Kit (KIT, Homo sapiens, UniProt P10721, D816H) | binding | – | 1 µM | 64% |
| C[C@@H](c1ccc(-n2cnc3c(N)ncnc32)cc1)N1CCc2nn(C)c(Cc3ccccc3)c2C1=O | KIT autoinhibited | binding | competition with immobilised ligand | 0.1 µM | 97% |
| c1cnn2ncc(-c3ccnc(N4CCC45COC5)n3)c2c1 | KIT L576P | binding | – | 1 µM | 70% |
| NS(=O)(=O)c1cc(NC(=O)Cc2ccccc2)ccc1Oc1cccc(Cl)c1 | KIT | cell-free assay | competition with immobilised ligand | 1 µM | 89% |
| CN(C)c1ncc(F)c(-c2cnn3ncccc23)n1 | KIT | binding | – | 1 µM | 100% |
| CNC(=O)Nc1ccc2c(c1)[C@@]1(CC2)OC(=O)N(CC(=O)N(Cc2ccc(F)cc2)[C@@H](C)C(F)(F)F)C1=O | KIT V559D | cell-free assay | competition with immobilised ligand | 1 µM | 100% |
| O=C(Nc1c[nH]nc1C(=O)NC1CCNCC1)c1cc(F)cc(F)c1 | KIT L576P | binding | competition with immobilised ligand | 1 µM | 100% |
| CN(C)c1nccc(-c2cnc3ncccn23)n1 | KIT A829P | binding | – | 1 µM | 54% |
| C[C@@H]1CN(c2cc(-c3n[nH]c4ccc(OC5(C)CC5)cc34)ncn2)C[C@H](C)O1 | KIT V559D | cell-free assay | competition with immobilised ligand | 0.1 µM | 100% |
| O=C(c1ccc(Nc2ncc(Cl)c(-c3cc4ccccc4s3)n2)cc1)N1CCC(N2CCCC2)CC1 | KIT | binding | competition with immobilised ligand | 1 µM | 18% |
| C[C@@H]1CCN(c2nccc(-c3cnn4ncccc34)n2)C1 | KIT A829P | binding | – | 1 µM | 85% |
| FC(F)(F)c1ccc2c(c1)nc(-c1cccnc1)n2C1CC1 | KIT V559D | cell-free assay | competition with immobilised ligand | 1 µM | 100% |
| O=C(NCCCN1CCOCC1)c1ccc(Nc2nccc(-c3cc4ccccc4s3)n2)cc1 | KIT L576P | binding | competition with immobilised ligand | 1 µM | 8.7% |
| O=C(Nc1cnc(Oc2ccc(F)cc2)nc1)N1CCc2ncccc2[C@@H]1c1ccc(F)cc1 | KIT T670I/V559D | cell-free assay | competition with immobilised ligand | 1 µM | 84% |
| Cc1cnc(Nc2ccc(C(=O)N3CCC(N4CCCC4)CC3)cc2)nc1-c1cc2ccccc2s1 | KIT A829P | binding | competition with immobilised ligand | 1 µM | 7.2% |
